Data taken from publication PMC6445238 (Drug Design, Development and Therapy, 2019).
Entries after “also recorded” stand apart in the source; their conditions may differ. Read-outs that look alike come from different tables or passages of the source.

Key:
Multiple ascending dose = assay type: in vivo, human; settings: for CSF KM-819 concentration: day 7, 1 hour postdose
Outline: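 Plasma was sampled on day 1 predose and at 0.25–12 h, on days 2–6 predose, and on day 7 predose and at 0.25–24 h. CSF was taken by lumbar puncture on day 1 predose and on day 7, 1 h after the last dose. Plasma was measured by UPLC-MS/MS with a deuterated internal standard, linear over 2–20,000 ng/mL (LOQ 2 ng/mL). Parameters came from non-compartmental analysis. Accumulation index = day 7 AUCtau and Cmax,ss over day 1 AUC0–24 and Cmax.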

[1] = system: alpha-synuclein oligomer, total tau, phosphor-tau; assay: MAD study, PD biomarkers; assay type: in vivo, human
Outline: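 Healthy male volunteers in the MAD part: young (19–45 y) or elderly (>60 y), randomized 6 active : 2 placebo per cohort, oral dosing once daily for 7 days. Blood and CSF sampled for alpha-synuclein oligomer, and CSF for total and phospho-tau, at day 1 predose and day 7, 1 h after last dose. CSF (about 2 mL) by lumbar puncture at L3–L4. Protein levels were measured by an external biomarker core.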

[2] = PD assessments with CNS scales; assay type: in vivo, human
[3] = cited from earlier work
[4] = 2 weeks, up to 1,000 mg/kg/day; cited from earlier work
[5] = system: dopaminergic neurons treated with MPTP; settings: dose-dependent, ref unpublished data; cited from earlier work
[6] = system: dopaminergic neuronal cells in the substantia nigra and striatum; settings: ref unpublished data, cited from earlier work

Cc1nn(Cc2ccc(Br)cc2)c(C)c1NC(=O)CSc1ccccc1 [KM-819]
AUC0–24, geometric mean (CV%) (Multiple ascending dose; 30 mg QD, day 1, young): 1,761 (21.3) ng·h/mL | Cmax, geometric mean (CV%) (Multiple ascending dose; 30 mg QD, day 1, young): 512.0 (30.9) ng/mL | Tmax, median (min–max) (Multiple ascending dose; 30 mg QD, day 1, young): 2.00 (1.00–6.00) h | CSF KM-819 concentration (Multiple ascending dose; 30 mg QD): no CSF KM-819 concentrations were measurable | AUCtau, geometric mean (CV%) (Multiple ascending dose; 30 mg QD, day 7, young): 1,572 (24.8) ng·h/mL | Cmax,ss, geometric mean (CV%) (Multiple ascending dose; 30 mg QD, day 7, young): 418.5 (51.7) ng/mL | Tmax,ss, median (min–max) (Multiple ascending dose; 30 mg QD, day 7, young): 2.00 (1.00–6.00) h | AUC0–24, geometric mean (CV%) (Multiple ascending dose; 100 mg QD, day 1, young): 3,735 (38.5) ng·h/mL | Cmax, geometric mean (CV%) (Multiple ascending dose; 100 mg QD, day 1, young): 1,009 (33.0) ng/mL | Tmax, median (min–max) (Multiple ascending dose; 100 mg QD, day 1, young): 2.00 (1.00–4.00) h | mean CSF/Cmax ratio (Multiple ascending dose; 100 mg QD, day 7, CSF 1 hour postdose): 0.067% | AUCtau, geometric mean (CV%) (Multiple ascending dose; 100 mg QD, day 7, young): 3,477 (17.9) ng·h/mL | Cmax,ss, geometric mean (CV%) (Multiple ascending dose; 100 mg QD, day 7, young): 1,012 (39.5) ng/mL | Cmin,ss, geometric mean (CV%) (Multiple ascending dose; 100 mg QD, day 7, young): 9.983 (31.1) ng/mL | Tmax,ss, median (min–max) (Multiple ascending dose; 100 mg QD, day 7, young): 3.00 (1.00–4.00) h | Cmax,ss in elderly relative to young (Multiple ascending dose; 200 mg QD for 7 days, day 7): 191% | plasma exposure (AUCtau) in elderly relative to young (Multiple ascending dose; 200 mg QD for 7 days, day 7): 102% | AUC0–24, geometric mean (CV%) (Multiple ascending dose; 200 mg QD, day 1, elderly): 17,590 (53.3) ng·h/mL | Cmax, geometric mean (CV%) (Multiple ascending dose; 200 mg QD, day 1, elderly): 3,542 (76.4) ng/mL | Tmax, median (min–max) (Multiple ascending dose; 200 mg QD, day 1, elderly): 2.00 (1.00–6.00) h | AUC0–24, geometric mean (CV%) (Multiple ascending dose; 200 mg QD, day 1, young): 6,485 (62.2) ng·h/mL | Cmax, geometric mean (CV%) (Multiple ascending dose; 200 mg QD, day 1, young): 1,465 (77.2) ng/mL | Tmax, median (min–max) (Multiple ascending dose; 200 mg QD, day 1, young): 3.00 (2.00–6.00) h | mean CSF/Cmax ratio (Multiple ascending dose; 200 mg QD, day 7, CSF 1 hour postdose, elderly): 0.032% | mean CSF/Cmax ratio (Multiple ascending dose; 200 mg QD, day 7, CSF 1 hour postdose, young): 0.074% | AUCtau, geometric mean (CV%) (Multiple ascending dose; 200 mg QD, day 7, elderly): 16,250 (34.1) ng·h/mL | Cmax,ss, geometric mean (CV%) (Multiple ascending dose; 200 mg QD, day 7, elderly): 3,231 (52.5) ng/mL | Cmin,ss, geometric mean (CV%) (Multiple ascending dose; 200 mg QD, day 7, elderly): 44.82 (48.3) ng/mL | Tmax,ss, median (min–max) (Multiple ascending dose; 200 mg QD, day 7, elderly): 2.00 (1.00–4.00) h | AUCtau, geometric mean (CV%) (Multiple ascending dose; 200 mg QD, day 7, young): 8,023 (7.7) ng·h/mL | Cmax,ss, geometric mean (CV%) (Multiple ascending dose; 200 mg QD, day 7, young): 1,111 (64.3) ng/mL | Cmin,ss, geometric mean (CV%) (Multiple ascending dose; 200 mg QD, day 7, young): 32.44 (19.4) ng/mL | Tmax,ss, median (min–max) (Multiple ascending dose; 200 mg QD, day 7, young): 4.00 (4.00–4.00) h | AUC0–24, geometric mean (CV%) (Multiple ascending dose; 400 mg QD, day 1, young): 11,260 (37.1) ng·h/mL | Cmax, geometric mean (CV%) (Multiple ascending dose; 400 mg QD, day 1, young): 3,163 (50.7) ng/mL | Tmax, median (min–max) (Multiple ascending dose; 400 mg QD, day 1, young): 2.00 (1.00–6.00) h | mean CSF/Cmax ratio (Multiple ascending dose; 400 mg QD, day 7, CSF 1 hour postdose): 0.049% | AUCtau, geometric mean (CV%) (Multiple ascending dose; 400 mg QD, day 7, young): 19,530 (96.4) ng·h/mL | Cmax,ss, geometric mean (CV%) (Multiple ascending dose; 400 mg QD, day 7, young): 3,172 (37.9) ng/mL | Cmin,ss, geometric mean (CV%) (Multiple ascending dose; 400 mg QD, day 7, young): 75.14 (28.4) ng/mL | Tmax,ss, median (min–max) (Multiple ascending dose; 400 mg QD, day 7, young): 2.00 (0.50–4.00) h | dose proportionality of plasma exposure (AUC) after repeated dosing (Multiple ascending dose; 30–400 mg QD for 7 days, day 7): approximately dose-proportional; also recorded: dose-proportional increase | variability (CV%) of AUCtau and Cmax,ss (Multiple ascending dose; MAD): up to 96% | dose proportionality of AUC and Cmax after a single dose (Multiple ascending dose; MAD, day 1): less than dose-proportional increase | dose proportionality of Cmax after repeated dosing (Multiple ascending dose; MAD, day 7): less than dose-proportional increase | dose proportionality of Cmin after repeated dosing (Multiple ascending dose; MAD, day 7): slightly more than dose-proportional increase | Estimated mean slope, dose proportionality power model, Cmin,ss (Multiple ascending dose; MAD, day 7, N=21): 1.1852 | mean CSF/Cmax ratio (Multiple ascending dose; each cohort): less than 0.1% | time to steady-state (trough) concentrations (Multiple ascending dose; repeated QD dosing, each group): 5 days | CSF KM-819 concentration (Multiple ascending dose; ≥100 mg QD): measurable in more than half of the CSF samples | Alpha-synuclein oligomer, CSF, change from baseline (day 1 predose) to day 7, mean (SD) ([1]; 30 mg QD, young): 49.94 (72.09) pg/mL | Alpha-synuclein oligomer, plasma, change from baseline (day 1 predose) to day 7, mean (SD) ([1]; 30 mg QD, young): 3,884.41 pg/mL | Phosphor-tau, CSF, change from baseline (day 1 predose) to day 7, mean (SD) ([1]; 30 mg QD, young): 6.41 (19.04) pg/mL | Total tau, CSF, change from baseline (day 1 predose) to day 7, mean (SD) ([1]; 30 mg QD, young): 60.30 (64.42) pg/mL | Alpha-synuclein oligomer, CSF, change from baseline (day 1 predose) to day 7, mean (SD) ([1]; 100 mg QD, young): −252.56 (643.49) pg/mL | Alpha-synuclein oligomer, plasma, change from baseline (day 1 predose) to day 7, mean (SD) ([1]; 100 mg QD, young): 575.46 (18,379.46) pg/mL | Phosphor-tau, CSF, change from baseline (day 1 predose) to day 7, mean (SD) ([1]; 100 mg QD, young): 0.21 (1.13) pg/mL | Total tau, CSF, change from baseline (day 1 predose) to day 7, mean (SD) ([1]; 100 mg QD, young): 9.23 (15.82) pg/mL | Alpha-synuclein oligomer, CSF, change from baseline (day 1 predose) to day 7, mean (SD) ([1]; 200 mg QD, elderly): 34.87 (51.42) pg/mL | Alpha-synuclein oligomer, plasma, change from baseline (day 1 predose) to day 7, mean (SD) ([1]; 200 mg QD, elderly): −11,712.09 pg/mL | Phosphor-tau, CSF, change from baseline (day 1 predose) to day 7, mean (SD) ([1]; 200 mg QD, elderly): 5.16 (10.88) pg/mL | Total tau, CSF, change from baseline (day 1 predose) to day 7, mean (SD) ([1]; 200 mg QD, elderly): 29.30 (100.07) pg/mL | Alpha-synuclein oligomer, CSF, change from baseline (day 1 predose) to day 7, mean (SD) ([1]; 200 mg QD, young): 0.60 (18.22) pg/mL | Alpha-synuclein oligomer, plasma, change from baseline (day 1 predose) to day 7, mean (SD) ([1]; 200 mg QD, young): 3,809.51 pg/mL | Phosphor-tau, CSF, change from baseline (day 1 predose) to day 7, mean (SD) ([1]; 200 mg QD, young): 4.47 (7.88) pg/mL | Total tau, CSF, change from baseline (day 1 predose) to day 7, mean (SD) ([1]; 200 mg QD, young): −3.16 (15.01) pg/mL | Alpha-synuclein oligomer, CSF, change from baseline (day 1 predose) to day 7, mean (SD) ([1]; 400 mg QD, young): 18.21 (103.83) pg/mL | Alpha-synuclein oligomer, plasma, change from baseline (day 1 predose) to day 7, mean (SD) ([1]; 400 mg QD, young): −64,843.29 pg/mL | Phosphor-tau, CSF, change from baseline (day 1 predose) to day 7, mean (SD) ([1]; 400 mg QD, young): 6.70 (11.82) pg/mL | Total tau, CSF, change from baseline (day 1 predose) to day 7, mean (SD) ([1]; 400 mg QD, young): 27.86 (66.07) pg/mL | Bond and Lader VAS ([2]; SAD and MAD): No signs of KM-819 treatment-related effects | C-SSRS ([2]; SAD and MAD): no apparent treatment or cohort differences | K-WAIS-IV ([2]; SAD and MAD): no clear treatments differences | POMS ([2]; SAD and MAD): no apparent treatment or cohort differences | effects on the estimated pharmacodynamic variables ([2]; whole study): No clear treatment-related effects | no observed adverse effect level (NOAEL) ([3]; 4-week rat toxicology study): 500 mg/kg/day | adverse effects after repeated administration ([3]; 4 weeks, up to 500 mg/kg/day): did not show adverse effects | adverse effects after repeated administration [4]: did not show adverse effects | protection of dopaminergic neurons [5]: protect the dopaminergic neurons | behavioral impairments [6]: improved the behavioral impairments | protection of dopaminergic neuronal cells ([6]; substantia nigra and striatum): protected the dopaminergic neuronal cells
